Activity calls are given as the source filed them. The calls are words filed in the database; no cut-off is given here.
How the values were obtained:
[1] = target: T1, Tyrosine-protein phosphatase non-receptor type 1 (Homo sapiens) (UniProt P18031); conditions: 50 uM
T1 sequence (whole entry): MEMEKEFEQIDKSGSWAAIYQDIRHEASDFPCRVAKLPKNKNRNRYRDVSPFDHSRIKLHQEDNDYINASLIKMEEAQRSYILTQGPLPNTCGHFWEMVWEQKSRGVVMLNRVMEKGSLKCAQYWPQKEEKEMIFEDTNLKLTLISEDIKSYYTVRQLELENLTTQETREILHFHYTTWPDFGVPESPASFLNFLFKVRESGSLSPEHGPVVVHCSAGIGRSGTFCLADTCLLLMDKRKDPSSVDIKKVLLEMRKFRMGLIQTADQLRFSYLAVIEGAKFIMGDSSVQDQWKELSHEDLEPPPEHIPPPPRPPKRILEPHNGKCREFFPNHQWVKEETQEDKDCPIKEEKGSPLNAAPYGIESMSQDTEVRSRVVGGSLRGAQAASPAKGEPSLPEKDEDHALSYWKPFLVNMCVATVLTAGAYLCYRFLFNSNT

[2] = target: T1, Tyrosine-protein phosphatase non-receptor type 1 (Homo sapiens); experiment: Inhibition of recombinant full length PTP1B (unknown origin) assessed as p-nitrophenyl phosphate conversion to p-nitrophenol up to 20 uM after 10 mins by spectrophotometric analysis
Method in brief: (§1)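 Recombinant full-length PTP1B (5 nM final) in 50 mM Bis-Tris pH 7.2, 100 mM NaCl, 1 mM DTT, 2 mM EDTA, 1 vol % DMSO, 2 mM p-nitrophenyl phosphate plus inhibitor. Mixture preincubated 5 min at 37 C, started by adding enzyme. p-Nitrophenol release followed. IC50 taken from dose-response curve as 50% activity loss after 10 min.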

[3] = target: Receptor-type tyrosine-protein phosphatase F (Homo sapiens, UniProt P10586); experiment: Inhibition of LAR (unknown origin) assessed as p-nitrophenyl phosphate conversion to p-nitrophenol after 10 mins by spectrophotometric analysis
Method in brief: (§2)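 p-Nitrophenyl phosphate substrate at 2 mM for TC-PTP and LAR, 1 mM for PTPbeta, 5 mM for CD45, 7 mM for SHP2. p-Nitrophenol release followed. IC50 read from dose-dependent curve as the concentration giving 50% activity after 10 min incubation.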

[4] = target: T2, Tyrosine-protein phosphatase non-receptor type 11 (Homo sapiens, UniProt Q06124); experiment: Inhibition of SHP2 (unknown origin) assessed as p-nitrophenyl phosphate conversion to p-nitrophenol after 10 mins by spectrophotometric analysis
T2 sequence (Q06124 whole entry): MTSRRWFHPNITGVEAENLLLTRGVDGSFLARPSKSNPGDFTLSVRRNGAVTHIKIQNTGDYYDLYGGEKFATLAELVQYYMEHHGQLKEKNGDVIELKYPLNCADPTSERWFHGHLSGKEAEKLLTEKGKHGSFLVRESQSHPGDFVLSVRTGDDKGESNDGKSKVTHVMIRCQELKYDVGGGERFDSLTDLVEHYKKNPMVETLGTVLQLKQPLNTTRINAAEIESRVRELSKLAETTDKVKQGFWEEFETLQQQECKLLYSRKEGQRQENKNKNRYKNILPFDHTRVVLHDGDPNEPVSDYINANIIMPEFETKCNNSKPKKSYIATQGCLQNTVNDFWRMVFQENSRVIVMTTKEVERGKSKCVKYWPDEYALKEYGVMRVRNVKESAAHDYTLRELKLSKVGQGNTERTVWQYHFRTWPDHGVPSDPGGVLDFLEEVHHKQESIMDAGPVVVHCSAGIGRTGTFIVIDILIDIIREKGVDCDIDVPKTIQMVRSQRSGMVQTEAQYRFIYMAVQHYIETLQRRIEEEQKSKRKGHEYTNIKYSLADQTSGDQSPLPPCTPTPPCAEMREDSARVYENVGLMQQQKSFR
Method in brief: as §2

[5] = target: T3, Receptor-type tyrosine-protein phosphatase C (Homo sapiens, UniProt P08575); experiment: Inhibition of CD45 (unknown origin) assessed as p-nitrophenyl phosphate conversion to p-nitrophenol after 10 mins by spectrophotometric analysis
T3 sequence (P08575 whole entry): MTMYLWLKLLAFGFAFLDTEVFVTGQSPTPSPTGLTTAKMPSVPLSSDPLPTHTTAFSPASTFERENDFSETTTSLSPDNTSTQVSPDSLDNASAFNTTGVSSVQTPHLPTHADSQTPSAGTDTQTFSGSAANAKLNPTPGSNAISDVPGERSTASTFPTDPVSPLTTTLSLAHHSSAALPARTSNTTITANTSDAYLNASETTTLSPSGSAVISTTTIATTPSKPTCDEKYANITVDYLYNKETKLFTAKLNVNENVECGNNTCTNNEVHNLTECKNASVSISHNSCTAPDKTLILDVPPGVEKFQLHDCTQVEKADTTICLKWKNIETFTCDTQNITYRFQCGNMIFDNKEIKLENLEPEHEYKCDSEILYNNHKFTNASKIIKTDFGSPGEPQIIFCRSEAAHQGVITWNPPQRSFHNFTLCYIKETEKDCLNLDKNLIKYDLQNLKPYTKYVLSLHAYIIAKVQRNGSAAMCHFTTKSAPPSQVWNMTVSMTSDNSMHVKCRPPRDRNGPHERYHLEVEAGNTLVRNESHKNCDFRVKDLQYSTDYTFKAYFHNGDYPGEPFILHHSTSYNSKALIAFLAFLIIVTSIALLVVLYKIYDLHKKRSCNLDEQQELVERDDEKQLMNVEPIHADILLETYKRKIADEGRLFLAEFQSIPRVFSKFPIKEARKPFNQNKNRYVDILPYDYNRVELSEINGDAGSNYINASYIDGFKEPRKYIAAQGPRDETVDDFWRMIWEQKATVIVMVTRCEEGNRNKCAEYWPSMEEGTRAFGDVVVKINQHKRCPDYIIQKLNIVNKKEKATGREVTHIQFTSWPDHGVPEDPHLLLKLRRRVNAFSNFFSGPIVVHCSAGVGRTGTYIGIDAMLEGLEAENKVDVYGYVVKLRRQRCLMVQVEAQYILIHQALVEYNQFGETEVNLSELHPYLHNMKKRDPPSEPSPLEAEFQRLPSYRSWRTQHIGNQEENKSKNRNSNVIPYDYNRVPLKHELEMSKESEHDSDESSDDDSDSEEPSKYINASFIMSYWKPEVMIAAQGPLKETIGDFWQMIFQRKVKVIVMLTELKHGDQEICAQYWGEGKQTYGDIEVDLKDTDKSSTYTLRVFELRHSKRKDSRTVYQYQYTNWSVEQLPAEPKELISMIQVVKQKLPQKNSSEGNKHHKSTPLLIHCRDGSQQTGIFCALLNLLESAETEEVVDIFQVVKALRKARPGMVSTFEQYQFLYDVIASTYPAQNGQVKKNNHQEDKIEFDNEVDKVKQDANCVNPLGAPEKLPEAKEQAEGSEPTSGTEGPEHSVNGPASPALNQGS
Method in brief: as §2

[6] = target: Receptor-type tyrosine-protein phosphatase beta (Homo sapiens, UniProt P23467); experiment: Inhibition of PTPbeta (unknown origin) assessed as p-nitrophenyl phosphate conversion to p-nitrophenol after 10 mins by spectrophotometric analysis
Method in brief: as §2

[7] = target: T4, Tyrosine-protein phosphatase non-receptor type 2 (Homo sapiens, UniProt P17706); experiment: Inhibition of TCPTP (unknown origin) assessed as p-nitrophenyl phosphate conversion to p-nitrophenol after 10 mins by spectrophotometric analysis
T4 sequence (P17706 whole entry): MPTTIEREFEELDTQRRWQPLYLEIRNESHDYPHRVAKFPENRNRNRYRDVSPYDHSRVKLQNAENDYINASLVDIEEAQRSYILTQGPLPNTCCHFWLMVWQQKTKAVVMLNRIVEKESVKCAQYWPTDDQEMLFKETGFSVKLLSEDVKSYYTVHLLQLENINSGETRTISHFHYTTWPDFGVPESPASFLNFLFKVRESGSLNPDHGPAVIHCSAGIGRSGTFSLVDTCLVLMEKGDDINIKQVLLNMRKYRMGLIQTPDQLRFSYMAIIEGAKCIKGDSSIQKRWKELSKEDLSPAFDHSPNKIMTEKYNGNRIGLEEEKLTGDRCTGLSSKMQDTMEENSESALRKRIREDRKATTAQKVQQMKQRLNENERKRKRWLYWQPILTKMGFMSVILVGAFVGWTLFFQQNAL
Method in brief: as §2

[8] = target: T5, Tyrosine-protein phosphatase non-receptor type 1 (Homo sapiens, UniProt P18031); experiment: Inhibition of recombinant truncated PTP1B (unknown origin) using pTyr1146 as substrate assessed as inorganic phosphate level after 20 mins by spectrophotometric analysis
T5 sequence (P18031 whole entry): T1 sequence (whole entry)
Method in brief: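 Truncated recombinant PTP1B (40 nM) with 0.075 mM pTyr1146 in 50 mM Bis-Tris pH 7.2, 1.1 mM DTT, 0.1 M NaCl, 1 mM EDTA. Reaction started with enzyme, run 20 min at 37 C, stopped with malachite green, held 10 min at 37 C. Phosphate read at 620 nm against standard curve, corrected for no-enzyme, no-substrate and inhibitor blanks.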

[9] = target: T5, Tyrosine-protein phosphatase non-receptor type 1; experiment: Inhibition of recombinant full length PTP1B (unknown origin) assessed as p-nitrophenyl phosphate conversion to p-nitrophenol after 10 mins by spectrophotometric analysis
Method in brief: as §1

[10] = target: T5, Tyrosine-protein phosphatase non-receptor type 1; experiment: Reversible inhibition of recombinant full length PTP1B (unknown origin) assessed as p-nitrophenyl phosphate conversion to p-nitrophenol after 10 mins by spectrophotometric analysis
Method in brief: as §1

[11] = target: T6, Tyrosine-protein phosphatase non-receptor type 2 (Homo sapiens) (UniProt P17706); experiment: Inhibition of TCPTP (unknown origin) assessed as p-nitrophenyl phosphate conversion to p-nitrophenol by spectrophotometric analysis; conditions: TDE = time-dependent effect
T6 sequence (whole entry): T4 sequence (P17706 whole entry)

[12] = target: T1, Tyrosine-protein phosphatase non-receptor type 1 (Homo sapiens); experiment: Inhibition of recombinant full length PTP1B (unknown origin) assessed as p-nitrophenyl phosphate conversion to p-nitrophenol by spectrophotometric analysis; conditions: TDE = time-dependent effect
Method in brief: as §1

[13] = species on record: Homo sapiens; experiment: Selectivity ratio of IC50 for CD45 (unknown origin) to IC50 for recombinant full length PTP1B (unknown origin)
[14] = species on record: Homo sapiens; experiment: Selectivity ratio of IC50 for TCPTP (unknown origin) to IC50 for recombinant full length PTP1B (unknown origin)
[15] = target: T5, Tyrosine-protein phosphatase non-receptor type 1; experiment: Competitive inhibition of recombinant full length PTP1B (unknown origin) assessed as p-nitrophenyl phosphate conversion to p-nitrophenol by Lineweaver-Burk plot analysis

Chain of Receptor-type tyrosine-protein phosphatase beta (P23467 whole entry): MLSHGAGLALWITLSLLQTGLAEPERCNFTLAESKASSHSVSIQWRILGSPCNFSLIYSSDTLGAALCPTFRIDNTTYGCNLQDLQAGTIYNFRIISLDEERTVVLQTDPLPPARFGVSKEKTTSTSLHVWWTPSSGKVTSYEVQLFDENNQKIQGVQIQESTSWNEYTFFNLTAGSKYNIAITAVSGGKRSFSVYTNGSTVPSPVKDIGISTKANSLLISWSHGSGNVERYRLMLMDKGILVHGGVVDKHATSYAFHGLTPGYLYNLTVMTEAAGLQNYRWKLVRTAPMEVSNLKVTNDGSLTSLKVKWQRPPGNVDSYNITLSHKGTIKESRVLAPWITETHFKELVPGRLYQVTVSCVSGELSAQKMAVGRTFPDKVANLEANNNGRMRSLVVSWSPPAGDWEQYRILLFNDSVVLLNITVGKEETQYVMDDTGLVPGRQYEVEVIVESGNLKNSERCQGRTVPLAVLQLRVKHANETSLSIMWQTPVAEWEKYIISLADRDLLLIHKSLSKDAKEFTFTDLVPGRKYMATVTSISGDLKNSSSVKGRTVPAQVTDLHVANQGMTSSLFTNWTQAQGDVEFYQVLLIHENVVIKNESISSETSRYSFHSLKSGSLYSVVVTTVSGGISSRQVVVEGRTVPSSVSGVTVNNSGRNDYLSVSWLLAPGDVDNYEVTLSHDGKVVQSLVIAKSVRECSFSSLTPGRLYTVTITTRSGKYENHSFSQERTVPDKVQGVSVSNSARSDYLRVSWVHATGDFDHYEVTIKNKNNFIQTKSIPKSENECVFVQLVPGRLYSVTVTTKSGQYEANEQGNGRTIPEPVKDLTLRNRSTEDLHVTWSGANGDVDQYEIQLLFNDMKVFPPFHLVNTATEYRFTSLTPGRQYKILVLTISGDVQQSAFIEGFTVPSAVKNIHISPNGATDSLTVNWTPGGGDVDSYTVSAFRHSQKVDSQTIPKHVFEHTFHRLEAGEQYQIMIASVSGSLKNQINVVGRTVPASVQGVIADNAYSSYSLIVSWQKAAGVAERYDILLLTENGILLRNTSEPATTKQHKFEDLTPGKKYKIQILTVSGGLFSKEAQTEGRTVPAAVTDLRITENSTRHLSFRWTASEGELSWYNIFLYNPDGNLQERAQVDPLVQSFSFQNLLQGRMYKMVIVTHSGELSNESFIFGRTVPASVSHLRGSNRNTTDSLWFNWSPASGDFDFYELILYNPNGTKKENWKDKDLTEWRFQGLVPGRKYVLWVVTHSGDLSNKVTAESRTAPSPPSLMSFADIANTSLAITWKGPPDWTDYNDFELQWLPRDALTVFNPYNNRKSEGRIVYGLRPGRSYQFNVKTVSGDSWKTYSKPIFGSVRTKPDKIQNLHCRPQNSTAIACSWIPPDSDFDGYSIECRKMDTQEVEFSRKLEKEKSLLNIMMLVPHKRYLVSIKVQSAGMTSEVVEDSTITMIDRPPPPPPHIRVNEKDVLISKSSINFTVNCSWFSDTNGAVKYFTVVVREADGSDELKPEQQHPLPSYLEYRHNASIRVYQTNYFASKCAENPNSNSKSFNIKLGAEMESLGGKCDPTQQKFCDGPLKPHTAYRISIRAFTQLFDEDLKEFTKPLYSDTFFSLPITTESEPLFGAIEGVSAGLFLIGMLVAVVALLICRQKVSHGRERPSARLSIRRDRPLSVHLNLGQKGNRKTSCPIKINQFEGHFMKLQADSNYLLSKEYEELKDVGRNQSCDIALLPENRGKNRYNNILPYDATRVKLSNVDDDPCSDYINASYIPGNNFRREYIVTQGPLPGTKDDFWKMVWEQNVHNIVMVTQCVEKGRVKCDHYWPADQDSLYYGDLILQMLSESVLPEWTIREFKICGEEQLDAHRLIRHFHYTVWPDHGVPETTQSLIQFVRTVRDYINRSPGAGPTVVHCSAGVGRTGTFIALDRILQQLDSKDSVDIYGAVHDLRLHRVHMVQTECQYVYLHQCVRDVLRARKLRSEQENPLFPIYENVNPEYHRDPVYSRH
Chain of Receptor-type tyrosine-protein phosphatase F (P10586 whole entry): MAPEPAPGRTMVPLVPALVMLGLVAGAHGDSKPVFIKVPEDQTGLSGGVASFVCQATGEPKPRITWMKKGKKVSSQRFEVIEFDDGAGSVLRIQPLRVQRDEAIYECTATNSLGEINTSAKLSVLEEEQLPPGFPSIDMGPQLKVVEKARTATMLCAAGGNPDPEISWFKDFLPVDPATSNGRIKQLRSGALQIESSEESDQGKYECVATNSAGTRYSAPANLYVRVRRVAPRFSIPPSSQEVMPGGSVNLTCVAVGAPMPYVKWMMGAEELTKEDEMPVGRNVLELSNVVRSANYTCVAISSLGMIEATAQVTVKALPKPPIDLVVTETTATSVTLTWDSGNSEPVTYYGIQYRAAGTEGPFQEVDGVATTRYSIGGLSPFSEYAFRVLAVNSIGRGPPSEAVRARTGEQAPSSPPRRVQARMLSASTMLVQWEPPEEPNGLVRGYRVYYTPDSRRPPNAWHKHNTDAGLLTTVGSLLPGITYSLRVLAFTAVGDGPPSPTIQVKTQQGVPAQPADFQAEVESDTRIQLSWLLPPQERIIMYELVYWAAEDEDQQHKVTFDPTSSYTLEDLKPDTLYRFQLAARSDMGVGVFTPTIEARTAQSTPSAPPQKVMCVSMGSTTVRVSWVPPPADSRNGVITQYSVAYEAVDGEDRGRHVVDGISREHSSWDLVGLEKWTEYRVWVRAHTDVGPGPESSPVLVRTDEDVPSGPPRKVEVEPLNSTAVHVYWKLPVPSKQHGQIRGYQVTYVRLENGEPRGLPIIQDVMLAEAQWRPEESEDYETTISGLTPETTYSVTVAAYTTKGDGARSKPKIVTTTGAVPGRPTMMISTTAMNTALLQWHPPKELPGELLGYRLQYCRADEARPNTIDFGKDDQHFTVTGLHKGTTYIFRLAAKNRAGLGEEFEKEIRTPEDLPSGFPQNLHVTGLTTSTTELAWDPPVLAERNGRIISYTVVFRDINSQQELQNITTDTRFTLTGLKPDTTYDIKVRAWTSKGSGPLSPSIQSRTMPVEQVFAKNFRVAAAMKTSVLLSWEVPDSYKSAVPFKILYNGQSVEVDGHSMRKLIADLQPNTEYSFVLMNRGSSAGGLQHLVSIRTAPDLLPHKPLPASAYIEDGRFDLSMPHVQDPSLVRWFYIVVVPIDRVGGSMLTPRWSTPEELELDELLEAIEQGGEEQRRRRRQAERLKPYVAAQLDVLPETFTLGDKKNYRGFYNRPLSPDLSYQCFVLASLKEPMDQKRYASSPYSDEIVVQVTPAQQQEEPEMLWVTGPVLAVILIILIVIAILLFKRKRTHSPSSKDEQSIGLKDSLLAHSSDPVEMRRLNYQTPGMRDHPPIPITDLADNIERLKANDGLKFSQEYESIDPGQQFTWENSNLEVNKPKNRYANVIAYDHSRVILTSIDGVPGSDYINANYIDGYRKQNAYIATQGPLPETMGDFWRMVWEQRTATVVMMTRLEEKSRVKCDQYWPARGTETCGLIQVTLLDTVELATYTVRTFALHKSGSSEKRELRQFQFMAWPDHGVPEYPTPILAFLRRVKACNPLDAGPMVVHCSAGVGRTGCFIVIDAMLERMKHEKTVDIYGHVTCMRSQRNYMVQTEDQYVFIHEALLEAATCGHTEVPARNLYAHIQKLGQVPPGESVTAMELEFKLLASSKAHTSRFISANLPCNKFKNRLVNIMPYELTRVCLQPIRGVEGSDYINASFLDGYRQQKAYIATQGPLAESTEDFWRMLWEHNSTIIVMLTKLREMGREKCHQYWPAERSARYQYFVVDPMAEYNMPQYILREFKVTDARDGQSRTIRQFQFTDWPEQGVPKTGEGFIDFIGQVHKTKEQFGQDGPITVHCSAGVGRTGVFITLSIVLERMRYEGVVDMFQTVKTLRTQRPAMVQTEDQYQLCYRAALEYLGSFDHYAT

Structure (SMILES)	inhibition [1]	inhibition [2]	IC50 [3] [µM]	IC50 [4] [µM]	IC50 [5] [µM]	IC50 [6] [µM]	IC50 [7] [µM]	IC50 [8] [µM]	IC50 [9] [µM]	Ki [10] [µM]	inhibition [11]	inhibition [12]	Ratio IC50 [13]	Ratio IC50 [14]	Ki [15] [µM]
NCCCC(O)(P(=O)(O)O)P(=O)(O)O	inactive	–	–	–	–	–	–	–	–	–	–	–	–	–	–
CCCOc1c2cccc1Cc1cccc(c1O)Cc1cccc(c1OCCC)Cc1cccc(c1O)C2	–	inactive	–	–	–	–	–	–	–	–	–	–	–	–	–
CCCOc1c2cccc1Cc1cc(C(O)(P(=O)(O)O)P(=O)(O)O)cc(c1O)Cc1cccc(c1OCCC)Cc1cccc(c1O)C2	–	–	≥ 100	3.4	8.4	18	27	4.1	1.9	0.68	tde	tde	4	14	–

Second part, the compound after the results:

inhibition [1]	inhibition [2]	IC50 [3] [µM]	IC50 [4] [µM]	IC50 [5] [µM]	IC50 [6] [µM]	IC50 [7] [µM]	IC50 [8] [µM]	IC50 [9] [µM]	Ki [10] [µM]	inhibition [11]	inhibition [12]	Ratio IC50 [13]	Ratio IC50 [14]	Ki [15] [µM]	Structure (SMILES)
–	–	> 100	9.2	59	12	22	7.3	8.3	–	–	–	–	–	–	CCCOc1c2cccc1Cc1cc(C(O)(P(=O)(O)O)P(=O)(O)O)cc(c1O)Cc1cccc(c1OCCC)Cc1cc(C(O)(P(=O)(O)O)P(=O)(O)O)cc(c1O)C2
–	–	> 100	2.6	22	–	4.9	3.9	2.5	–	–	–	–	–	–	CCCOc1c2cccc1Cc1cc(C(P(=O)(O)O)P(=O)(O)O)cc(c1O)Cc1cccc(c1OCCC)Cc1cc(C(P(=O)(O)O)P(=O)(O)O)cc(c1O)C2
–	–	> 100	1.8	5.7	13	9.3	3.7	1.2	0.74	tde	tde	4	8	0.98	CCCOc1c2cccc1Cc1cc(C(P(=O)(O)O)P(=O)(O)O)cc(c1O)Cc1cccc(c1OCCC)Cc1cccc(c1O)C2

Reference: ChEMBL document CHEMBL2429736, “Calix[4]arene methylenebisphosphonic acids as inhibitors of protein tyrosine phosphatase 1B” (Bioorg Med Chem Lett, 2013)
